Experimental findings from ChEMBL document CHEMBL1147102, “rpoN gene of Pseudomonas aeruginosa alters its susceptibility to quinolones and carbapenems” (2007) are described below.

≈ marks a conversion by molar mass, not a printed value.

What all share (type): functional
Experiment [1] relates to Pseudomonas aeruginosa. Description: Antimicrobial activity against wild type Pseudomonas aeruginosa PAO1 after 24 hrs. As to conditions: PAO1, 24 h. The procedure, abridged: (§1)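 Broth microdilution in LB broth, inoculum 1 × 10⁶ cells/ml. MIC read after 24 h at 37°C as the lowest concentration giving complete growth inhibition by unaided eye. For MBC, 10 μl from each well without visible growth was plated on LB agar and incubated 24 h at 37°C.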

Experiment [2] has as its system Pseudomonas aeruginosa. As to the kind of experiment: Antimicrobial activity against Pseudomonas aeruginosa PAO1 with rpoN mutation after 24 hrs. The conditions noted are these: PAO1, 24 h. In a few lines: as §1
The test system of experiment [3] is Pseudomonas aeruginosa. As to the kind of experiment: Antimicrobial activity against Pseudomonas aeruginosa PAO1 with pvdS mutation after 24 hrs. The conditions noted are these: PAO1, 24 h. The procedure, abridged: as §1
The test system of experiment [4] is Pseudomonas aeruginosa. Description: Increase in GFP tagged vqsR protein expression in Pseudomonas aeruginosa PAO1 with rpoN mutation at 8 ug/ml by flow cytometry relative to wild type. The procedure, abridged: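 Strains carried a plasmid GFP reporter driven by the vqsR promoter. Cells were grown in LB broth with carbenicillin 400 μg/ml. Stationary-phase (overnight) cultures were washed, resuspended in fresh LB and given ofloxacin 8 μg/ml. Samples were taken over 0–5 h, washed and resuspended in PBS. Mean fluorescence intensity came from 20,000 events, corrected for background (PAO1 without gfp). Three experiments.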
A general note: In flow cytometry, cells or beads pass a laser one at a time.

Experiment [5] has as its system Pseudomonas aeruginosa. Description: Increase in pvdS gene expression in Pseudomonas aeruginosa PAO1 with rpoN mutation at 8 ug/ml after 3 hrs relative to wild type. In a few lines:
(§2)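 Overnight LB cultures were washed and resuspended in fresh LB with ofloxacin 8 μg/ml. Sampling was at 0, 1, 3 and 5 h, with RNA stabilized immediately. DNase-treated total RNA (~650 ng) was reverse transcribed. qRT-PCR was quantified against external plasmid standard curves and normalized to the rpsL reference gene. Triplicate reactions.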

Experiment [6] concerns Pseudomonas aeruginosa. As to the kind of experiment: Increase in vqsR gene expression in Pseudomonas aeruginosa PAO1 with rpoN mutation at 8 ug/ml relative to wild type. In a few lines:
as §2

Regarding `C[C@@H](O)[C@H]1C(=O)N2C(C(=O)[O-])=C(SC3Cn4cnc[n+]4C3)[C@H](C)[C@H]12` (some centres not stated) [BIAPENEM], the MBC – broadly, the smallest concentration meeting the test's criterion for killing – in experiment [1] was 2 µg/mL (≈ 5.71 µM); in experiment [2], 16 µg/mL (≈ 45.7 µM); in experiment [3], 1 µg/mL (≈ 2.85 µM). Besides, the MIC in experiment [1], in experiment [2] and in experiment [3] was 0.5 µg/mL (≈ 1.43 µM) each time.
As for `C[C@@H](O)[C@H]1C(=O)N2C(C(=O)O)=C(SCCNC=N)C[C@H]12` [IMIPENEM ANHYDROUS], the MBC in experiment [1] was found to be 1 µg/mL (≈ 3.34 µM); in experiment [2], 16 µg/mL (≈ 53.4 µM); in experiment [3], 4 µg/mL (≈ 13.4 µM). Further, the MIC in experiment [1], in experiment [2] and in experiment [3] was 1 µg/mL (≈ 3.34 µM) throughout.
Take `CC1COc2c(N3CCN(C)CC3)c(F)cc3c(=O)c(C(=O)O)cn1c23` (configuration not stated) [OFLOXACIN]: the MBC in experiment [1] was determined as 1 µg/mL (≈ 2.77 µM); in experiment [2] it was 2 µg/mL (≈ 5.53 µM); in experiment [3], 2 µg/mL (≈ 5.53 µM). In addition, the MIC in experiment [1], in experiment [2] and in experiment [3] was 1 µg/mL (≈ 2.77 µM) throughout. The Fold change in experiment [4] amounted to 8; in experiment [5], 30; in experiment [6], 2.5.
On to `O=C(O)c1cn(C2CC2)c2cc(N3CCNCC3)c(F)cc2c1=O` [CIPROFLOXACIN], for which the MBC turned out to be 0.5 µg/mL (≈ 1.51 µM) in experiment [1], 2 µg/mL (≈ 6.04 µM) in experiment [2] and 0.25 µg/mL (≈ 0.754 µM) in experiment [3]. For the same compound, the MIC (usually the least concentration at which growth counts as inhibited) is 0.125 µg/mL (≈ 0.377 µM) in experiment [1], 0.25 µg/mL (≈ 0.754 µM) in experiment [2] and 0.125 µg/mL (≈ 0.377 µM) in experiment [3].
